Data taken from ChEMBL document CHEMBL1127561, “Novel spirosuccinimide aldose reductase inhibitors derived from isoquinoline-1,3-diones: 2-[(4-bromo-2-fluorophenyl)methyl]-6- fluorospiro[isoquinoline-4(1H),3'-pyrrolidine]-1,2',3,5'(2H)-tetrone and congeners. 1” (J Med Chem, 1994).
Blank lines part the entries; values can stand above or below the molecule they belong to. The source made the active and inactive calls. No cut-off for these calls is given here.

Key:
[1] = target: Aldo-keto reductase family 1 member B1 (Bos taurus) (UniProt P16116); assay: Inhibition of aldose reductase activity in a partially purified bovine lens preparation at 10e-7 M
Outline: (§1)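 Partially purified bovine lens aldose reductase (ammonium sulfate fractionation). NADPH oxidation read at 340 nm, 37 °C, in 30 mM sodium phosphate pH 6.2, 0.2 M LiSO4, […], 1% DMSO. Enzyme was preincubated with inhibitor for 5 min, then the reaction was started with 5 mM DL-glyceraldehyde. Duplicates; IC50 from linear regression of log concentration vs percent inhibition.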

[2] = target: Aldo-keto reductase family 1 member B1 (Bos taurus) (UniProt P16116); assay: Inhibition of aldose reductase activity in a partially purified bovine lens preparation at 4*10e-8 M; outline: as §1
[3] = target: Aldo-keto reductase family 1 member B1 (Bos taurus, UniProt P16116); assay: In vitro inhibition of aldose reductase activity in a partially purified bovine lens preparation
Rattus norvegicus [4] = assay: Percentage Inhibition of galactitol accumulation in the sciatic nerve of rats fed with the dose of 0.5 mg/kg/day; format: functional
Outline: (§2)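 Male Sprague-Dawley rats (70-90 g), six per group, fed 20% galactose chow with compound in the diet for 4 days; glucose-fed controls. After a 3-h fast, lens or sciatic nerve galactitol was measured as nmol/mg wet weight. Percent inhibition vs galactose-fed controls, mean ± SEM; ANOVA with Dunnett's test.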

[5] = Log P value by using Octanol / pH 7.4 buffer; format: physicochemical
Outline: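 Partition measured between octanol and pH 7.4 buffer.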

[6] = Compound was evaluated In vitro for inhibition of aldose reductase activity by 50% in rat RBC
Outline: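 Rat (or dog) red blood cells from fasted male Sprague-Dawley rats (150-170 g, EDTA, aortic arch) or pooled beagle blood; 1 mL packed cells in 2 mL HBSS with 10 mM galactose plus inhibitor 1 to 5×10^-8 M, 3 h, 95% air/5% CO2, shaken. Erythrocyte galactitol measured; IC50 mean ± SD of three to six replicate experiments.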

Rattus norvegicus [7] = species on record: Rattus norvegicus; assay: Dose at which the tissue level of polyol accumulation was reduced by 50% was evaluated for 14 days in RBC; format: functional; conditions: 336 h
Outline: (§3)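 Male Sprague-Dawley rats (200-250 g, 12 per group) made diabetic with streptozocin 60 mg/kg iv in cold 0.03 M citrate pH 4.5; plasma glucose kept between 300 and 550 mg/dl. Compound was suspended in 2% Tween 80/saline and gavaged daily for 14 days. On day 15, RBC, lens and sciatic nerve polyol was measured. ED50 by nonlinear regression of log dose.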

Rattus norvegicus [8] = species on record: Rattus norvegicus; assay: Dose at which the tissue level of polyol accumulation was reduced by 50% was evaluated for 14 days in sciatic nerve; format: functional
Outline: (§4)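 Male Sprague-Dawley rats (70-90 g, six per group) fed chow with 20% galactose and compound in the diet for 4 or 14 days. After a 3-h fast, lens and sciatic nerve were removed and frozen, and galactitol was quantitated in nmol/mg wet weight. ED50 from nonlinear regression of log dose vs tissue polyol.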

Rattus norvegicus [9] = species on record: Rattus norvegicus; assay: Dose at which the tissue level of polyol accumulation was reduced by 50% was evaluated for 4 days in lens; format: functional; conditions: Lens of camera-type eye, 96 h; outline: as §4
Rattus norvegicus [10] = species on record: Rattus norvegicus; assay: Dose at which the tissue level of polyol accumulation was reduced by 50% was evaluated for 4 days in sciatic nerve; format: functional; conditions: 96 h; outline: as §4
Rattus norvegicus [11] = assay: Percentage Inhibition of galactitol accumulation in the sciatic nerve of rats fed with the dose of 4.0 mg/kg/day; format: functional; conditions: read-out: Inhibition; outline: as §2
Rattus norvegicus [12] = assay: Percentage Inhibition of galactitol accumulation in the lens of rats fed with the dose of 4.0 mg/kg/day; NS=Not significant; format: functional, organism-based; conditions: Lens of camera-type eye; outline: as §2
Rattus norvegicus [13] = species on record: Rattus norvegicus; assay: Dose at which the tissue level of polyol accumulation was reduced by 50% was evaluated for STZ diabetic rat in sciatic nerve; format: functional; outline: as §3
Rattus norvegicus [14] = species on record: Rattus norvegicus; assay: Dose at which the tissue level of polyol accumulation was reduced by 50% was evaluated for galactosemic rat in lens; format: functional; conditions: Lens of camera-type eye; outline: as §4
Rattus norvegicus [15] = species on record: Rattus norvegicus; assay: Dose at which the tissue level of polyol accumulation was reduced by 50% was evaluated for galactosemic rat in sciatic nerve; format: functional; outline: as §4
Rattus norvegicus [16] = assay: Percentage Inhibition of galactitol accumulation in the lens of rats fed with the dose of 0.8 mg/kg/day; NS=Not significant; format: functional, organism-based; conditions: Lens of camera-type eye; outline: as §2
Rattus norvegicus [17] = assay: Percentage Inhibition of galactitol accumulation in the sciatic nerve of rats fed with the dose of 0.8 mg/kg/day; format: functional; outline: as §2
Rattus norvegicus [18] = assay: Percentage Inhibition of galactitol accumulation in the lens of rats fed with the dose of 0.6 mg/kg/day; NS=no significant; format: functional, organism-based; conditions: Lens of camera-type eye; outline: as §2
Rattus norvegicus [19] = assay: Percentage Inhibition of galactitol accumulation in the sciatic nerve of rats fed with the dose of 0.6 mg/kg/day; format: functional; outline: as §2
Rattus norvegicus [20] = assay: Percentage Inhibition of galactitol accumulation in the lens of rats fed with the dose of 1.0 mg/kg/day; NS=Not significant; format: functional, organism-based; conditions: Lens of camera-type eye; outline: as §2
Rattus norvegicus [21] = assay: Percentage Inhibition of galactitol accumulation in the sciatic nerve of rats fed with the dose of 1.0 mg/kg/day (values are mean of six animals); format: functional; outline: as §2
Rattus norvegicus [22] = assay: Percentage Inhibition of galactitol accumulation in the sciatic nerve of rats fed with the dose of 1.1 mg/kg/day; format: functional; outline: as §2
Rattus norvegicus [23] = assay: Percentage Inhibition of galactitol accumulation in the sciatic nerve of rats fed with the dose of 3.0 mg/kg/day; format: functional; outline: as §2
Rattus norvegicus [24] = assay: Percentage Inhibition of galactitol accumulation in the lens of rats fed with the dose of 3.0 mg/kg/day; NS=Not significant; format: functional, organism-based; conditions: Lens of camera-type eye; outline: as §2
Rattus norvegicus [25] = assay: Percentage Inhibition of galactitol accumulation in the sciatic nerve of rats fed with the dose of 1.0 mg/kg/day; format: functional; outline: as §2
[26] = Half-life In vitro; format: ADME

Compound: CN1C(=O)c2ccc(F)cc2C2(CC(=O)NC2=O)C1=O (stereo not drawn)
inhibition [1]: 74% | inhibition [2]: 36%

Compound: CN1C(=O)c2cc(Cl)ccc2C2(CC(=O)NC2=O)C1=O (stereo not drawn)
inhibition [1]: 61% | inhibition [2]: 34%

Compound: O=C1CC2(C(=O)N1)C(=O)N(Cc1ccc(Br)cc1F)C(=O)c1cccc(F)c12 (stereo not drawn)
IC50 [3]: 21 nM | inhibition in vivo at 0.5 mg/kg/day (Rattus norvegicus [4]): 52%

Compound: COc1ccc(CN2C(=O)c3ccccc3C3(CC(=O)NC3=O)C2=O)cc1 (stereo not drawn)
IC50 [3]: 25 nM

Compound: CN1C(=O)c2cc(Cl)c(Cl)cc2C2(CC(=O)NC2=O)C1=O (stereo not drawn)
inhibition [1]: 89% | inhibition [2]: 84%

Compound: O=C1CC2(C(=O)N1)C(=O)N(Cc1cccc(C(F)(F)F)c1)C(=O)c1ccccc12 (stereo not drawn)
IC50 [3]: 17 nM

Compound: CN1C(=O)c2cccc(Cl)c2C2(CC(=O)NC2=O)C1=O (stereo not drawn)
inhibition [1]: 24% | inhibition [2]: 11%

Compound: CON1C(=O)c2ccc(Cl)cc2C2(CC(=O)NC2=O)C1=O (stereo not drawn)
inhibition [1]: 27% | inhibition [2]: 11%

Compound: O=C1CC2(C(=O)N1)C(=O)N(Cc1ccc(Br)cc1F)C(=O)c1cc(Cl)ccc12 (stereo not drawn)
logD [5]: 3.51 | IC50 [3]: 33 nM | inhibition (Rattus norvegicus [18]): inactive | inhibition in vivo at 0.6 mg/kg/day (Rattus norvegicus [19]): 63%

Compound: COc1ccc2c(c1)C1(CC(=O)NC1=O)C(=O)N(C)C2=O (stereo not drawn)
inhibition [1]: 63% | inhibition [2]: 30%

Compound: COc1cc2c(cc1Br)C(=O)N(C)C(=O)C21CC(=O)NC1=O (stereo not drawn)
inhibition [1]: 17%

Compound: COc1ccc2c(c1)C(=O)N(C)C(=O)C21CC(=O)NC1=O (stereo not drawn)
inhibition [1]: 55% | inhibition [2]: 41%

Continued, in another order:

IC50 [3]: 25 nM
Compound: Cc1cccc(CN2C(=O)c3ccccc3C3(CC(=O)NC3=O)C2=O)c1 (stereo not drawn)

logD [5]: 2.81 | IC50 [3]: 14 nM | IC50 [6]: 26.9 nM
Compound: O=C1CC2(C(=O)N1)C(=O)N(Cc1ccc(Br)cc1F)C(=O)c1ccc(F)cc12 (stereo not drawn)
ED50 (Rattus norvegicus [7]): 0.25 mg/kg/day | ED50 (Rattus norvegicus [8]): 0.1 mg/kg/day | ED50 (Rattus norvegicus [8]; Rattus norvegicus, Sciatic nerve, 336 h, read-out: ED50): 0.09 mg/kg/day | ED50 (Rattus norvegicus [9]): 19 mg/kg/day | ED50 (Rattus norvegicus [10]): 0.3 mg/kg/day | inhibition in vivo at 4 mg/kg/day (Rattus norvegicus [11]): 95% | inhibition (Rattus norvegicus [12]): inactive | inhibition in vivo at 0.5 mg/kg/day (Rattus norvegicus [4]): 83%

IC50 [3]: 22 nM
Compound: O=C1CC2(C(=O)N1)C(=O)N(Cc1ccc(Br)cc1)C(=O)c1ccccc12 (stereo not drawn)

logD [5]: 2.74
Compound: O=C1CC2(C(=O)N1)C(=O)N(Cc1ccc(Br)cc1F)C(=O)c1ccccc12 (stereo not drawn)
ED50 (Rattus norvegicus [13]): 0.07 mg/kg/day | ED50 (Rattus norvegicus [14]): ~10 mg/kg/day | ED50 (Rattus norvegicus [15]): 0.3 mg/kg/day | inhibition (Rattus norvegicus [16]): inactive | inhibition in vivo at 0.5 mg/kg/day (Rattus norvegicus [4]): 82% | inhibition in vivo at 0.8 mg/kg/day (Rattus norvegicus [17]): 88%

IC50 [3]: 18 nM
Compound: O=C1CC2(C(=O)N1)C(=O)N(Cc1nc3ccccc3s1)C(=O)c1ccc(F)cc12 (stereo not drawn)

logD [5]: 3.09 | IC50 [3]: 22 nM
Compound: O=C1CC2(C(=O)N1)C(=O)N(Cc1ccc(Cl)c(Cl)c1)C(=O)c1ccccc12 (stereo not drawn)
inhibition (Rattus norvegicus [20]): inactive | inhibition in vivo at 1 mg/kg/day (Rattus norvegicus [21]): 64% | inhibition in vivo at 1.1 mg/kg/day (Rattus norvegicus [22]): 64% | inhibition in vivo at 3 mg/kg/day (Rattus norvegicus [23]): 76% | inhibition (Rattus norvegicus [24]): inactive

logD [5]: 3.16 | IC50 [3]: 26 nM
Compound: O=C1CC2(C(=O)N1)C(=O)N(Cc1nc3cc(C(F)(F)F)ccc3s1)C(=O)c1ccc(F)cc12 (stereo not drawn)
inhibition in vivo at 1 mg/kg/day (Rattus norvegicus [25]): 53%

half-life [26]: 4 h | IC50 [3]: 1000 nM
Compound: O=C1C[C@]2(C(=O)N1)C(=O)N(Cc1ccc(Br)cc1F)C(=O)c1ccccc12

IC50 [3]: 30 nM
Compound: O=C1CC2(C(=O)N1)C(=O)N(Cc1ccc(Br)cc1F)C(=O)c1ccc(Cl)cc12 (stereo not drawn)
inhibition in vivo at 0.6 mg/kg/day (Rattus norvegicus [19]): 29%
